≈ marks a conversion by molar mass, not a printed value.
How the values were obtained:
Bacillus anthracis [1] = test: Antimicrobial activity against Bacillus anthracis infected mouse spore inhalation anthrax model assessed as survival rate at 30 mg/kg, ip every 48 hrs for 14 days treated 24 hrs postinfection; assay type: functional; details: route intraperitoneal
Bacillus anthracis [2] = test: Antimicrobial activity against Bacillus anthracis infected mouse spore inhalation anthrax model assessed as bacterial load per gram of lung tissue at 50 mg/kg, iv administered as single dose treated 28 days before infection; assay type: functional
Bacillus anthracis [3] = test: Antimicrobial activity against Bacillus anthracis infected mouse spore inhalation anthrax model assessed as survival rate at 3 mg/kg, ip every 48 hrs for 14 days treated 24 hrs postinfection; assay type: functional; details: route intraperitoneal
Bacillus anthracis [4] = test: Antimicrobial activity against Bacillus anthracis infected mouse spore inhalation anthrax model assessed as survival rate at 0.1 mg/kg, ip every 48 hrs for 14 days treated 24 hrs postinfection; assay type: functional; details: route intraperitoneal
Bacillus anthracis [5] = test: Antimicrobial activity against Bacillus anthracis infected mouse spore inhalation anthrax model; assay type: functional; details: inhaled or nasal
Bacillus anthracis [6] = test: Antimicrobial activity against Bacillus anthracis infected mouse spore inhalation anthrax model assessed as survival rate at 5 mg/kg, iv administered as single dose treated 24 hrs postinfection; assay type: functional
Bacillus anthracis [7] = test: Antimicrobial activity against Bacillus anthracis infected mouse spore inhalation anthrax model assessed as bacterial load per gram of lung tissue at 10 mg/kg, ip every 48 hrs for 14 days treated 36 hrs postinfection; assay type: functional; details: route intraperitoneal
Bacillus anthracis [8] = test: Antimicrobial activity against Bacillus anthracis infected mouse spore inhalation anthrax model assessed as survival rate at 15 mg/kg, iv administered as single dose treated 24 hrs postinfection; assay type: functional
Bacillus anthracis [9] = test: Antimicrobial activity against Bacillus anthracis infected mouse spore inhalation anthrax model assessed as survival rate at 10 mg/kg, ip every 48 hrs for 14 days treated 36 hrs postinfection; assay type: functional; details: route intraperitoneal
Bacillus cereus [10] = test: Antimicrobial activity against Bacillus cereus ATCC 4342 by broth microdilution method; assay type: functional
How it was run: (§1)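 B. cereus ATCC 4342 went through stepwise selection for 20 cycles in cation-adjusted Mueller-Hinton broth with doubling drug dilutions. Each cycle was seeded from the previous day's 0.5× MIC wells, in two independent rounds per drug. Selectants showing a fourfold or greater MIC rise were passaged 5 days without drug. Their MICs were then read alongside the parent strain. Oritavancin assays carried 0.002% polysorbate 80 throughout.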

Bacillus anthracis [11] = test: Antimicrobial activity against Bacillus anthracis infected mouse spore inhalation anthrax model assessed as bacterial load per gram of lung tissue at 10 mg/kg, ip every 48 hrs for 14 days treated 48 hrs postinfection; assay type: functional; details: route intraperitoneal
Bacillus anthracis [12] = test: Antimicrobial activity against Bacillus anthracis infected mouse spore inhalation anthrax model assessed as bacterial load per gram of lung tissue at 5 mg/kg, iv administered as single dose treated 24 hrs postinfection; assay type: functional
Bacillus anthracis [13] = test: Antimicrobial activity against Bacillus anthracis infected mouse spore inhalation anthrax model assessed as bacterial load per gram of lung tissue at 50 mg/kg, iv administered as single dose treated 14 days before infection; assay type: functional
Bacillus anthracis [14] = test: Antimicrobial activity against Bacillus anthracis infected mouse spore inhalation anthrax model assessed as bacterial load per gram of lung tissue at 1 mg/kg, ip every 48 hrs for 14 days treated 24 hrs postinfection; assay type: functional; details: route intraperitoneal
Bacillus anthracis [15] = test: Ratio of MIC90 for Bacillus anthracis in presence of polysorbate-80 to MIC90 for Bacillus anthracis; assay type: functional
Bacillus anthracis [16] = test: Antimicrobial activity against Bacillus anthracis infected mouse spore inhalation anthrax model assessed as survival rate at 50 mg/kg, iv administered as single dose treated 14 days before infection measured on 22 days postinfection; assay type: functional
Bacillus anthracis [17] = test: Antimicrobial activity against Bacillus anthracis infected mouse spore inhalation anthrax model assessed as bacterial load per gram of lung tissue at 3 mg/kg, ip every 48 hrs for 14 days treated 24 hrs postinfection; assay type: functional; details: route intraperitoneal
Bacillus anthracis [18] = test: Antimicrobial activity against Bacillus anthracis infected mouse spore inhalation anthrax model assessed as bacterial load per gram of lung tissue at 30 mg/kg, ip every 48 hrs for 14 days treated 24 hrs postinfection; assay type: functional; details: route intraperitoneal
Bacillus anthracis [19] = test: Antimicrobial activity against Bacillus anthracis infected mouse spore inhalation anthrax model assessed as bacterial load per gram of lung tissue at 10 mg/kg, ip every 48 hrs for 14 days treated 24 hrs postinfection; assay type: functional; details: route intraperitoneal
Mus musculus [20] = test: Free peak concentration in Bacillus anthracis infected mouse spore inhalation anthrax model at 32 mg/kg, ip administered as single dose; assay type: ADME, organism-based; set-up: dose 32 mg/kg, route intraperitoneal; details: in vivo
Bacillus anthracis [21] = test: Antimicrobial activity against Bacillus anthracis infected mouse spore inhalation anthrax model assessed as bacterial load per gram of lung tissue at 0.3 mg/kg, ip every 48 hrs for 14 days treated 24 hrs postinfection; assay type: functional; details: route intraperitoneal
Bacillus cereus [22] = test: Ratio of MIC for Bacillus cereus ATCC 4342 selected after 20 daily cycles of drug selection followed by 5 days of nonselective growth to MIC for Bacillus cereus ATCC 4342; assay type: functional; how it was run: as §1
Bacillus anthracis [23] = test: Antimicrobial activity against Bacillus anthracis infected mouse spore inhalation anthrax model assessed as bacterial load per gram of lung tissue at 50 mg/kg, iv administered as single dose treated 42 hrs postinfection; assay type: functional
Bacillus anthracis [24] = test: Antimicrobial activity against Bacillus anthracis infected mouse spore inhalation anthrax model assessed as bacterial load per gram of lung tissue at 50 mg/kg, iv administered as single dose treated 24 hrs postinfection; assay type: functional
Bacillus anthracis [25] = test: Antimicrobial activity against Bacillus anthracis infected mouse spore inhalation anthrax model assessed as survival rate at 0.3 mg/kg, ip every 48 hrs for 14 days treated 24 hrs postinfection; assay type: functional; details: route intraperitoneal
Bacillus anthracis [26] = test: Antimicrobial activity against Bacillus anthracis infected mouse spore inhalation anthrax model assessed as survival rate at 0.1 mg/kg, ip every 48 hrs for 14 days treated 24 hrs postinfection measured on day 3; assay type: functional; details: route intraperitoneal
Bacillus anthracis [27] = test: Antimicrobial activity against Bacillus anthracis infected mouse spore inhalation anthrax model assessed as survival rate at 1 mg/kg, ip every 48 hrs for 14 days treated 24 hrs postinfection; assay type: functional; details: route intraperitoneal
Bacillus anthracis [28] = test: Antimicrobial activity against Bacillus anthracis infected mouse spore inhalation anthrax model assessed as survival rate at 50 mg/kg, iv administered as single dose treated 7 days before infection measured on 33 days postinfection; assay type: functional
Bacillus anthracis [29] = test: Antimicrobial activity against Bacillus anthracis infected mouse spore inhalation anthrax model assessed as survival rate at 50 mg/kg, iv administered as single dose treated 24 hrs before infection measured on 33 days postinfection; assay type: functional
Bacillus anthracis [30] = test: Antimicrobial activity against Bacillus anthracis infected mouse spore inhalation anthrax model assessed as survival rate at 50 mg/kg, iv administered as single dose treated 24 hrs postinfection; assay type: functional
Bacillus anthracis [31] = test: Antimicrobial activity against Bacillus anthracis infected mouse spore inhalation anthrax model assessed as bacterial load per gram of lung tissue at 50 mg/kg, iv administered as single dose treated 7 days before infection; assay type: functional
Bacillus anthracis [32] = test: Antimicrobial activity against Bacillus anthracis infected mouse spore inhalation anthrax model assessed as survival rate at 50 mg/kg, iv administered as single dose treated 28 days before infection measured on 22 days postinfection; assay type: functional
Mus musculus [33] = test: Free peak concentration in Bacillus anthracis infected mouse spore inhalation anthrax model at 32 mg/kg, iv administered as single dose; assay type: ADME, organism-based; set-up: dose 32 mg/kg, route intravenous; details: in vivo
Mus musculus [34] = test: fAUC (0.25 to 72 hrs) in Bacillus anthracis infected mouse spore inhalation anthrax model at 32 mg/kg, ip administered as single dose; assay type: ADME, organism-based; set-up: dose 32 mg/kg, route intraperitoneal; details: in vivo
Bacillus anthracis [35] = test: Antimicrobial activity against Bacillus anthracis infected mouse spore inhalation anthrax model assessed as survival rate at 10 mg/kg, ip every 48 hrs for 14 days treated 48 hrs postinfection; assay type: functional; details: route intraperitoneal
Bacillus cereus [36] = test: Antimicrobial activity against Bacillus cereus ATCC 4342 selected after 20 daily cycles of drug selection followed by 5 days of nonselective growth by broth microdilution method; assay type: functional; details: ATCC 4342, 120 h; how it was run: as §1
Mus musculus [37] = test: fAUC (0.25 to 72 hrs) in Bacillus anthracis infected mouse spore inhalation anthrax model at 32 mg/kg, iv administered as single dose; assay type: ADME, organism-based; set-up: dose 32 mg/kg, route intravenous; details: in vivo
Bacillus anthracis [38] = test: Antimicrobial activity against Bacillus anthracis infected mouse spore inhalation anthrax model assessed as bacterial load per gram of lung tissue at 15 mg/kg, iv administered as single dose treated 24 hrs postinfection; assay type: functional
Bacillus anthracis [39] = test: Antimicrobial activity against Bacillus anthracis infected mouse spore inhalation anthrax model assessed as survival rate at 50 mg/kg, iv administered as single dose treated 42 hrs postinfection; assay type: functional
Mus musculus [40] = species on record: Mus musculus; details: in vivo, ip, 1.2 mg/kg
Bacillus anthracis [41] = test: Antimicrobial activity against Bacillus anthracis infected mouse spore inhalation anthrax model assessed as survival rate at 10 mg/kg, ip every 48 hrs for 14 days treated 24 hrs postinfection; assay type: functional; details: route intraperitoneal
Bacillus anthracis [42] = test: Antimicrobial activity against Bacillus anthracis by broth microdilution method in presence of polysorbate-80; assay type: functional
Bacillus anthracis [43] = test: Antimicrobial activity against Bacillus anthracis Ames by broth microdilution method in presence of polysorbate-80; assay type: functional
Bacillus anthracis [44] = test: Antimicrobial activity against Bacillus anthracis infected mouse spore inhalation anthrax model assessed as bacterial load per gram of lung tissue at 50 mg/kg, iv administered as single dose treated 24 hrs before infection; assay type: functional

SMILES: CN[C@H](CC(C)C)C(=O)N[C@H]1C(=O)N[C@@H](CC(N)=O)C(=O)N[C@H]2C(=O)N[C@H]3C(=O)N[C@H](C(=O)N[C@H](C(=O)O)c4cc(O)cc(O)c4-c4cc3ccc4O)[C@H](O[C@H]3C[C@](C)(N)[C@@H](O)[C@H](C)O3)c3ccc(c(Cl)c3)Oc3cc2cc(c3O[C@@H]2O[C@H](CO)[C@@H](O)[C@H](O)[C@H]2O[C@H]2C[C@](C)(NCc3ccc(-c4ccc(Cl)cc4)cc3)[C@@H](O)[C@H](C)O2)Oc2ccc(cc2Cl)[C@H]1O [ORITAVANCIN]
- survival at 30 mg/kg (Bacillus anthracis [1]): 100%
- log10cfu (Bacillus anthracis [2]): 51000
- survival at 3 mg/kg (Bacillus anthracis [3]): 100%
- survival at 0.1 mg/kg (Bacillus anthracis [4]): 0%
- ED50 (Bacillus anthracis [5]): 1.2 mg/kg
- survival at 5 mg/kg (Bacillus anthracis [6]): 40%
- log10cfu (Bacillus anthracis [7]): 2520
- survival at 15 mg/kg (Bacillus anthracis [8]): 70%
- survival at 10 mg/kg (Bacillus anthracis [9]): 90%
- MIC (Bacillus cereus [10]): 4 ng/mL (≈ 2.23 nM)
- log10cfu (Bacillus anthracis [11]): 1680
- log10cfu (Bacillus anthracis [12]): 35000
- log10cfu (Bacillus anthracis [13]): 65000
- log10cfu (Bacillus anthracis [14]): 29500
- Ratio (Bacillus anthracis [15]): 16
- survival at 50 mg/kg (Bacillus anthracis [16]): 100%
- log10cfu (Bacillus anthracis [17]): 36800
- log10cfu (Bacillus anthracis [18]): 18200
- log10cfu (Bacillus anthracis [19]): 35000
- Cmax_unbound (Mus musculus [20]): 6100 ng/mL
- log10cfu (Bacillus anthracis [21]): 28000
- Ratio (Bacillus cereus [22]): 1
- log10cfu (Bacillus anthracis [23]): 740
- log10cfu (Bacillus anthracis [24]): 36100
- survival at 0.3 mg/kg (Bacillus anthracis [25]): 30%
- Activity (Bacillus anthracis [26]): 100%
- survival at 1 mg/kg (Bacillus anthracis [27]): 50%
- survival at 50 mg/kg (Bacillus anthracis [28]): 90%
- survival at 50 mg/kg (Bacillus anthracis [29]): 100%
- survival at 50 mg/kg (Bacillus anthracis [30]): 100%
- log10cfu (Bacillus anthracis [31]): 63000
- survival at 50 mg/kg (Bacillus anthracis [32]): 20%
- Cmax_unbound (Mus musculus [33]): 17000 ng/mL
- fAUC (Mus musculus [34]): 54000 ng·h/mL
- survival at 10 mg/kg (Bacillus anthracis [35]): 50%
- MIC (Bacillus cereus [36]): 8 ng/mL (≈ 4.46 nM)
- fAUC (Mus musculus [37]): 61000 ng·h/mL
- log10cfu (Bacillus anthracis [38]): 20300
- survival at 50 mg/kg (Bacillus anthracis [39]): 55%
- fAUC (Mus musculus [40]): 1900 ng·h/mL
- survival at 10 mg/kg (Bacillus anthracis [41]): 100%
- MIC90 (Bacillus anthracis [42]): 120 ng/mL
- MIC (Bacillus anthracis [43]): 15 ng/mL
- log10cfu (Bacillus anthracis [44]): 1980

SMILES: CC1(C)S[C@@H]2[C@H](NC(=O)Cc3ccccc3)C(=O)N2[C@H]1C(=O)O [PENICILLIN G]
- MIC (Bacillus cereus [10]): 8 ng/mL (≈ 23.9 nM)
- Ratio (Bacillus cereus [22]): >8
- MIC (Bacillus cereus [36]): > 60 ng/mL

— ChEMBL document CHEMBL1687708, “Efficacy of oritavancin in a murine model of Bacillus anthracis spore inhalation anthrax” (Antimicrob Agents Chemother, 2008)
